Here are results for four molecules from ChEMBL document CHEMBL5375970, “Discovery of Potent and Selective WDR5 Proteolysis Targeting Chimeras as Potential Therapeutics for Pancreatic Cancer” (J Med Chem, 2023).

Type in all cases: cell-based
Test [1] has as its target T1, Protein cereblon/WD repeat-containing protein 5 (Homo sapiens) (UniProt P61964+Q96SW2). In words: PROTAC activity at CRBN/WDR5 in human MV4-11 cells assessed as degradation of WDR5 protein at 0.01 to 5 uM incubated for 18 hrs by Western blotting analysis. To be noted: dose 0.01-5 µM. Put shortly:
(§1)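 MV4;11 cells (RPMI 1640, 10% FBS) and MIA PaCa-2 cells (DMEM, 10% FBS) treated with DMSO or compound for 18 h. Whole-cell lysates immunoblotted for WDR5, IKZF1 (MV4;11 only) and LIMD1 (MV4;11 only), with tubulin as loading control and fluorescent secondary antibodies. Representative of at least two independent experiments.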
For orientation: A western blot detects proteins with antibodies after separation by electrophoresis.

Test [2] concerns the target T2, Protein cereblon/LIM domain-containing protein 1 (Homo sapiens) (UniProt Q96SW2+Q9UGP4). Nature of the test: PROTAC activity at CRBN/LIMD1 in human MV4-11 cells assessed as degradation of IKZF1 protein at 2 uM incubated for 18 hrs by Western blotting analysis. Put shortly: as §1
For test [3], the target named is T3, Cereblon/Ikaros (Homo sapiens) (UniProt Q96SW2+Q13422). In words: PROTAC activity at CRBN/IKZF1 in human MV4-11 cells assessed as degradation of IKZF1 protein at 0.5 uM incubated for 18 hrs by Western blotting analysis. The gist of the method:
as §1

Test [4] deals with T3, Cereblon/Ikaros (Homo sapiens). In words: PROTAC activity at CRBN/IKZF1 in human MV4-11 cells assessed as degradation of IKZF1 protein at 0.01 to 5 uM incubated for 18 hrs by Western blotting analysis. To be noted: dose 0.01-5 µM. Put shortly: as §1
Test [5] has the same target. Nature of the test: PROTAC activity at CRBN/IKZF1 in human MV4-11 cells assessed as degradation of IKZF1 protein at 2 uM incubated for 18 hrs by Western blotting analysis. The gist of the method:
as §1

The target of test [6] is T1, Protein cereblon/WD repeat-containing protein 5 (Homo sapiens). In words: PROTAC activity at CRBN/WDR5 in human MV4-11 cells assessed as degradation of WDR5 protein at 2 uM incubated for 18 hrs by Western blotting analysis. The gist of the method: as §1
For test [7] the target is unchanged. In words: PROTAC activity at CRBN/WDR5 in human MV4-11 cells assessed as degradation of WDR5 protein at 0.5 uM incubated for 18 hrs by Western blotting analysis. The gist of the method: as §1
Test [8] concerns the target T2, Protein cereblon/LIM domain-containing protein 1 (Homo sapiens). In words: PROTAC activity at CRBN/LIMD1 in human MV4-11 cells assessed as degradation of IKZF1 protein at 0.5 uM incubated for 18 hrs by Western blotting analysis. The gist of the method:
as §1

Test [9] concerns the target T1, Protein cereblon/WD repeat-containing protein 5 (Homo sapiens). Nature of the test: PROTAC activity at CRBN/WDR5 in human MIA PaCa-2 cells assessed as degradation of WDR5 protein at 0.01 to 5 uM incubated for 18 hrs by Western blotting analysis. To be noted: dose 0.01-5 µM. Put shortly: as §1
In test [10] the test system is von Hippel-Lindau disease tumor suppressor/WD repeat-containing protein 5 (Homo sapiens), P61964+P40337 [K296R]. In words: PROTAC activity at human VHL/human WDR5 K296R mutant expressed in HEK293T cells assessed as degradation of WDR5 protein at 0.25 to 5 uM incubated for 3 days by Western blotting analysis. To be noted: dose 0.25-5 µM, time 3.0 day. The gist of the method:
(§2)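 HEK293T cells were lentivirally transduced with doxycycline-inducible (1 μg/mL) 3×FLAG WDR5 wild type, K32R or K296R and selected with puromycin for 4 days. The stable lines were treated with a concentration series for 72 h. Lysates were run on 4–12% SDS-PAGE and immunoblotted for WDR5 with a vinculin loading control, with at least two independent experiments.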

Test [11] deals with von Hippel-Lindau disease tumor suppressor/WD repeat-containing protein 5 (Homo sapiens, UniProt P61964+P40337). In words: PROTAC activity at human VHL/human WDR5 wild type expressed in HEK293T cells assessed as degradation of WDR5 protein incubated for 3 days by Western blotting analysis. To be noted: time 3.0 day. Put shortly: as §2
Test [12] relates to von Hippel-Lindau disease tumor suppressor/WD repeat-containing protein 5 (Homo sapiens), P61964+P40337 [K32R]. In words: PROTAC activity at human VHL/human WDR5 K32R mutant expressed in HEK293T cells assessed as degradation of WDR5 protein at 0.25 to 5 uM incubated for 3 days by Western blotting analysis. To be noted: dose 0.25-5 µM, time 3.0 day. The gist of the method: as §2

SMILES strings stand for the structures. Activity calls are given as the source filed them. The calls are words filed in the database; no cut-off is given here.

For `CN1CCN(c2ccc(-c3cccc(CN4CCN(CCNC(=O)CCCCCCCNC(=O)COc5cccc6c5C(=O)N(C5CCC(=O)NC5=O)C6=O)CC4)c3)cc2NC(=O)c2c[nH]c(=O)cc2C(F)(F)F)CC1` (stereo unspecified), the outcome in [1], in test [6], in test [7] and in test [9] was Active. For the same molecule, the outcome in test [2], in test [3], in test [4], in test [5] and in test [8] was inactive.
`CN1CCN(c2ccc(-c3cccc(CN4CCN(CCNC(=O)CCCCNC(=O)COc5cccc6c5C(=O)N(C5CCC(=O)NC5=O)C6=O)CC4)c3)cc2NC(=O)c2c[nH]c(=O)cc2C(F)(F)F)CC1` (stereo unspecified): the result in test [2], in test [3], in test [5] and in test [8] was inactive. For the same molecule, the outcome in test [6] and in [7] was Active.
Turning to `Cc1ncsc1-c1ccc([C@H](C)NC(=O)[C@@H]2C[C@@H](O)CN2C(=O)[C@@H](NC(=O)CNC(=O)c2ccc(F)c(-c3ccc(N4C[C@@H](C)N(C)[C@@H](C)C4)c(NC(=O)c4c[nH]c(=O)cc4C(F)(F)F)c3)c2)C(C)(C)C)cc1`, in [10], the result was inactive. Also, in test [11], the Activity entry was “Dose-Dependent Effect”. Besides, the outcome in [12] was Active.
Take `C[C@@H]1CN(c2ccc(-c3cc(C(=O)NCCCCCCCNC(=O)COc4cccc5c4C(=O)N(C4CCC(=O)NC4=O)C5=O)ccc3F)cc2NC(=O)c2c[nH]c(=O)cc2C(F)(F)F)C[C@H](C)N1C` (stereo partly specified): the result in test [1] and in test [9] was Active. For the same molecule, the result in test [4] was inactive.
